{"source": "ChEMBL document CHEMBL1146375", "about": "“Synthetic studies on novel benzimidazolopeptides with antimicrobial, cytotoxic and anthelmintic potential” (2007)"}
{"test_system": "Bacillus subtilis", "experiment": "Antibacterial activity against Bacillus subtilis NCIM 2063 after 18 hrs by disc diffusion method", "type": "functional", "details": "not given", "summary_of_the_method": "(§1)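 Modified Kirby-Bauer disc diffusion. Plates inoculated with spore suspension (about 6 × 10⁴ spores mL^-1). Sterile 6 mm paper discs carried test samples at 10 mg mL^-1; ciprofloxacin disc as reference, DMF disc as negative control. Plates held 18 h at 37 °C. Inhibition zone diameters (mm) averaged over triplicate sets.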", "units": {"inhibition zone (IZ)": "mm"}}
{"smiles": "Cc1cc2nc(-c3c(I)cc(C(=O)N[C@@H](Cc4cnc[nH]4)C(=O)N4CCC[C@H]4C(=O)O)cc3I)[nH]c2cc1C", "inhibition zone (IZ)": 16}
{"test_system": "Trichophyton benhamiae", "experiment": "Antifungal activity against Trichophyton mentagrophytes MUCC 665 after 48 hrs by tube dilution method", "type": "functional, Arthroderma benhamiae", "details": "not given", "summary_of_the_method": "(§2)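 Tube dilution MIC as for bacteria (seven concentrations, 200–3.1 […]), with DMSO in place of DMF. Tubes inoculated with fungal culture and incubated 48 h at 37 °C. MIC read from presence or absence of growth.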", "units": {"MIC": "µg/mL"}}
{"smiles": "Cc1cc2nc(-c3c(I)cc(C(=O)N[C@@H](Cc4cnc[nH]4)C(=O)N4CCC[C@H]4C(=O)O)cc3I)[nH]c2cc1C", "MIC": 6}
{"test_system": "Candida albicans", "experiment": "Antifungal activity against Candida albicans MUCC 29 after 48 hrs by tube dilution method", "type": "functional", "details": "not given", "summary_of_the_method": "as §2", "units": {"MIC": "µg/mL"}}
{"smiles": "Cc1cc2nc(-c3c(I)cc(C(=O)N[C@@H](Cc4cnc[nH]4)C(=O)N4CCC[C@H]4C(=O)O)cc3I)[nH]c2cc1C", "MIC": 6}
{"test_system": "not listed separately", "experiment": "Growth inhibition of DLA cells at 125 ug/mL after 3 hrs", "type": "functional", "details": "Mus musculus", "summary_of_the_method": "(§3)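 DLA and EAC cells passaged intraperitoneally in albino mice, harvested after 15–20 days and adjusted to 1 × 10⁶ cells/mL. Dilutions in Dulbecco's medium (500–31.25, some down to 3.91 µg/mL; 5-FU reference) mixed 1:1 with cells and held 3 h at 37 °C. Trypan blue exclusion gave % growth inhibition; CTC50 by graphical extrapolation.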", "units": {"inhibition at 125 µg/mL": "%"}}
{"smiles": "Cc1cc2nc(-c3c(I)cc(C(=O)N[C@@H](Cc4cnc[nH]4)C(=O)N4CCC[C@H]4C(=O)O)cc3I)[nH]c2cc1C", "inhibition at 125 µg/mL": 34.2}
{"test_system": "not listed separately", "experiment": "Growth inhibition of EAC cells after 3 hrs", "type": "functional", "details": "Mus musculus, Ehrlich", "summary_of_the_method": "as §3", "units": {"CC50": "µM"}}
{"smiles": "Cc1cc2nc(-c3c(I)cc(C(=O)N[C@@H](Cc4cnc[nH]4)C(=O)N4CCC[C@H]4C(=O)O)cc3I)[nH]c2cc1C", "CC50": "> 665"}
{"test_system": "not listed separately", "experiment": "Growth inhibition of EAC cells at 62.5 ug/mL after 3 hrs", "type": "functional", "details": "Mus musculus, Ehrlich", "summary_of_the_method": "as §3", "units": {"inhibition at 62.5 µg/mL": "%"}}
{"smiles": "Cc1cc2nc(-c3c(I)cc(C(=O)N[C@@H](Cc4cnc[nH]4)C(=O)N4CCC[C@H]4C(=O)O)cc3I)[nH]c2cc1C", "inhibition at 62.5 µg/mL": 10.7}
{"test_system": "Microsporum audouinii", "experiment": "Antifungal activity against Microsporum audouinii MUCC 545 after 48 hrs by tube dilution method", "type": "functional", "details": "not given", "summary_of_the_method": "as §2", "units": {"MIC": "µg/mL"}}
{"smiles": "Cc1cc2nc(-c3c(I)cc(C(=O)N[C@@H](Cc4cnc[nH]4)C(=O)N4CCC[C@H]4C(=O)O)cc3I)[nH]c2cc1C", "MIC": 25}
{"test_system": "Pontoscolex corethrurus", "experiment": "Anthelmintic activity against Pontoscolex corethrurus ICARBC 408 assessed as mean paralyzing time", "type": "functional", "details": "not given", "summary_of_the_method": "(§4)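 Earthworms exposed to test suspensions at 2 mg mL^-1 (0.2% w/v), made by triturating compound with Tween 80 (0.5%) and distilled water, then mechanically stirred 30 min. Mebendazole suspension prepared alike as reference. Paralysis and death times recorded; death confirmed by no movement in 50 °C water. Means from triplicate sets.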", "units": {"Time": "min"}}
{"smiles": "Cc1cc2nc(-c3c(I)cc(C(=O)N[C@@H](Cc4cnc[nH]4)C(=O)N4CCC[C@H]4C(=O)O)cc3I)[nH]c2cc1C", "Time": 17.38}
{"test_system": "not listed separately", "experiment": "Growth inhibition of EAC cells at 500 ug/mL after 3 hrs", "type": "functional", "details": "Mus musculus, Ehrlich", "summary_of_the_method": "as §3", "units": {"inhibition at 500 µg/mL": "%"}}
{"smiles": "Cc1cc2nc(-c3c(I)cc(C(=O)N[C@@H](Cc4cnc[nH]4)C(=O)N4CCC[C@H]4C(=O)O)cc3I)[nH]c2cc1C", "inhibition at 500 µg/mL": 35.7}
{"test_system": "not listed separately", "experiment": "Anthelmintic activity against Megascoplex konkanensis ICARBC 211 assessed as mean paralyzing time", "type": "functional", "details": "not given", "summary_of_the_method": "as §4", "units": {"TIME": "h"}}
{"smiles": "Cc1cc2nc(-c3c(I)cc(C(=O)N[C@@H](Cc4cnc[nH]4)C(=O)N4CCC[C@H]4C(=O)O)cc3I)[nH]c2cc1C", "TIME": 0.228}
{"test_system": "Pseudomonas aeruginosa", "experiment": "Antibacterial activity against Pseudomonas aeruginosa NCIM 2034 after 18 hrs by disc diffusion method", "type": "functional", "details": "not given", "summary_of_the_method": "as §1", "units": {"inhibition zone (IZ)": "mm"}}
{"smiles": "Cc1cc2nc(-c3c(I)cc(C(=O)N[C@@H](Cc4cnc[nH]4)C(=O)N4CCC[C@H]4C(=O)O)cc3I)[nH]c2cc1C", "inhibition zone (IZ)": 27}
{"test_system": "Eudrilus", "experiment": "Anthelmintic activity against Eudrilus sp. assessed as mean paralyzing time", "type": "functional", "details": "not given", "summary_of_the_method": "as §4", "units": {"Time": "min"}}
{"smiles": "Cc1cc2nc(-c3c(I)cc(C(=O)N[C@@H](Cc4cnc[nH]4)C(=O)N4CCC[C@H]4C(=O)O)cc3I)[nH]c2cc1C", "Time": 13.37}
{"test_system": "Candida albicans", "experiment": "Antifungal activity against Candida albicans MUCC 29 after 48 hrs by disc diffusion method", "type": "functional", "details": "not given", "summary_of_the_method": "(§5)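 Agar well diffusion on plates inoculated with spore suspension in normal saline from cultures on Sabouraud's broth. Wells punched and loaded with test samples or griseofulvin at 10 mg mL^-1, with DMSO as negative control. Incubated 48 h at 37 °C.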", "units": {"inhibition zone (IZ)": "mm"}}
{"smiles": "Cc1cc2nc(-c3c(I)cc(C(=O)N[C@@H](Cc4cnc[nH]4)C(=O)N4CCC[C@H]4C(=O)O)cc3I)[nH]c2cc1C", "inhibition zone (IZ)": 25}
{"test_system": "not listed separately", "experiment": "Growth inhibition of EAC cells at 250 ug/mL after 3 hrs", "type": "functional", "details": "Mus musculus, Ehrlich", "summary_of_the_method": "as §3", "units": {"inhibition at 250 µg/mL": "%"}}
{"smiles": "Cc1cc2nc(-c3c(I)cc(C(=O)N[C@@H](Cc4cnc[nH]4)C(=O)N4CCC[C@H]4C(=O)O)cc3I)[nH]c2cc1C", "inhibition at 250 µg/mL": 28.6}
{"test_system": "not listed separately", "experiment": "Growth inhibition of DLA cells at 62.5 ug/mL after 3 hrs", "type": "functional", "details": "Mus musculus", "summary_of_the_method": "as §3", "units": {"inhibition at 62.5 µg/mL": "%"}}
{"smiles": "Cc1cc2nc(-c3c(I)cc(C(=O)N[C@@H](Cc4cnc[nH]4)C(=O)N4CCC[C@H]4C(=O)O)cc3I)[nH]c2cc1C", "inhibition at 62.5 µg/mL": 28.9}
{"test_system": "Trichophyton benhamiae", "experiment": "Antifungal activity against Trichophyton mentagrophytes MUCC 665 after 48 hrs by disc diffusion method", "type": "functional, Arthroderma benhamiae", "details": "not given", "summary_of_the_method": "as §5", "units": {"inhibition zone (IZ)": "mm"}}
{"smiles": "Cc1cc2nc(-c3c(I)cc(C(=O)N[C@@H](Cc4cnc[nH]4)C(=O)N4CCC[C@H]4C(=O)O)cc3I)[nH]c2cc1C", "inhibition zone (IZ)": 13}
